“And” between values parts separate entries of the source, which are not always exact repeats. Equal values may be shown once.
Tests used:
[1] = Range is evaluated. (Highest IC50/Lowest IC50); format: functional
HX62 cell line = assay: Compound was tested for in vitro growth inhibition of Ovarian carcinoma cell line panel HX62; format: functional, cell-based, Homo sapiens
Outline: (§1)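 Ovarian lines grown as monolayers in DMEM with 10% FBS, insulin, hydrocortisone and L-glutamine under 6% CO2. Cells were seeded at 3–5 × 10³/well and left to attach overnight. Compounds were freshly dissolved in DMA or water and applied for 96 h in quadruplicate wells. Growth was measured by SRB and reported as IC50.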

HT-29 = assay: Compound was tested for in vitro growth inhibition of primary panel tumor cell line HT-29/219; format: functional, cell-based, Homo sapiens
Outline: (§2)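 Primary-panel lines kept in L15, RPMI 1640 plus pyruvate, or MEM, each with 10% FBS. Cells were seeded at 5×10^4–10^5 cells/mL, preincubated 24 h, then exposed 4 h to 0–200 μg/mL from a 2 mg/mL stock in 10% DMA/PBS. After washout and 72 h further growth, cells were read by SRB. IC50 was the concentration giving 50% survival versus untreated controls.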

A2780 [2] = assay: Compound was tested for in vitro growth inhibition of Ovarian carcinoma cell line panel A2780-R; format: functional, cell-based, Homo sapiens; outline: as §1
SW 1116 = assay: Compound was tested for in vitro growth inhibition of primary panel tumor cell line SW1116; format: functional, cell-based, Homo sapiens; outline: as §2
SK-OV-3 [3] = assay: Compound was tested for in vitro growth inhibition of primary panel tumor cell lines SK-OV-3; format: functional, cell-based, Homo sapiens; outline: as §2
[4] = Solubility at 25 degrees Celsius in water; format: physicochemical; settings: buffer
Outline: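 5–10 mg sample was tumbled in 5.0 mL water at 25 °C for 24 h and filtered. The solution was diluted as needed and gold was quantified with 1 ppm indium as internal standard.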

CH1 [5] = assay: Compound was tested for in vitro growth inhibition of Ovarian carcinoma cell line panel CH1-R; format: functional, cell-based; outline: as §1
CH1 [6] = assay: Compound was tested for in vitro growth inhibition of Ovarian carcinoma cell line panel CH1; format: functional, cell-based; outline: as §1
A2780 [7] = assay: Compound was tested for in vitro growth inhibition of Ovarian carcinoma cell line panel A2780; format: functional, cell-based, Homo sapiens; outline: as §1
SW-620 [8] = assay: Compound was tested for in vitro growth inhibition of primary panel tumor cell lines SW620; format: functional, cell-based, Homo sapiens; outline: as §2
HT-1376 = assay: Compound was tested for in vitro growth inhibition of primary panel tumor cell line HT1376; format: functional, cell-based, Homo sapiens; outline: as §2
[9] = Solubility at 25 degrees Celsius in 1-Octanol; format: physicochemical
Outline: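 A sample was tumbled in 1-octanol at 25 °C for 24 h and filtered. An aliquot was evaporated and the residue taken up in dilute aqua regia. Gold content was determined as for the aqueous samples, with indium as internal standard.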

ZR-75-1 = assay: Compound was tested for in vitro growth inhibition of primary panel tumor cell line ZR-75-1; format: functional, cell-based, Homo sapiens; outline: as §2
SK-OV-3 [10] = assay: Compound was tested for in vitro growth inhibition of Ovarian carcinoma cell line panel SK-OV-3; format: functional, cell-based, Homo sapiens; outline: as §1
Mus musculus [11] = assay: Compound was evaluated for antitumor activity (RTV) in HT1376 carcinoma Xenograft, at a dosage 35 mg/kg on day 21; format: functional, organism-based; design: dose 35 mg/kg
Outline: (§3)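 HT1376 tumor fragments implanted subcutaneously in nude mice flanks; mice with established palpable tumors randomized into groups of 6 (controls 10). Compounds given intraperitoneally as suspensions in 0.5% carboxymethylcellulose in 0.9% saline, on days 0, 7, 14 and 21. Tumor dimensions on days 0, 7, 14, 21, 28. RTV = 100(mean tumor volume at assessment)/(mean start volume).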

Mus musculus [12] = assay: Compound was evaluated for antitumor activity (T/C) in HT1376 carcinoma Xenograft, at a dosage 8.75 mg/kg on day 14; format: functional, organism-based; design: dose 8.75 mg/kg
Outline: (§4)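 Nude mice carrying subcutaneous flank HT1376 fragments; treatment began once tumors were established and palpable, randomized into groups of 6 treated and 10 control mice. Dosing was ip as a suspension in 0.5% carboxymethylcellulose in 0.9% saline on days 0, 7, 14 and 21, at the MTD and two 2-fold dilutions. Tumors were measured on days 0-28. RTV = 100(mean volume at assessment)/(mean start volume); T/C = treated RTV/control RTV.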

Mus musculus [13] = assay: Compound was evaluated for antitumor activity (T/C) in HT1376 carcinoma Xenograft, at a dosage 35 mg/kg on day 21; format: functional, organism-based; design: dose 35 mg/kg; outline: as §4
Mus musculus [14] = assay: Compound was evaluated for antitumor activity (RTV) in HT1376 carcinoma Xenograft, at a dosage 8.75 mg/kg on day 21; format: functional, organism-based; design: dose 8.75 mg/kg; outline: as §3
Mus musculus [15] = assay: Compound was evaluated for antitumor activity (T/C) in HT1376 carcinoma Xenograft, at a dosage 35 mg/kg on day 7; format: functional, organism-based; design: dose 35 mg/kg; outline: as §4
Mus musculus [16] = assay: Compound was evaluated for antitumor activity (RTV) in HT1376 carcinoma Xenograft, at a dosage 8.75 mg/kg on day 14; format: functional, organism-based; design: dose 8.75 mg/kg; outline: as §3
Mus musculus [17] = assay: Compound was evaluated for antitumor activity (RTV) in HT1376 carcinoma Xenograft, at a dosage 17.5 mg/kg on day 21; format: functional, organism-based; design: dose 17.5 mg/kg; outline: as §3
Mus musculus [18] = assay: Compound was evaluated for antitumor activity (RTV) in HT1376 carcinoma Xenograft, at a dosage 17.5 mg/kg on day 14; format: functional, organism-based; design: dose 17.5 mg/kg; outline: as §3
Mus musculus [19] = assay: Compound was evaluated for antitumor activity (T/C) in HT1376 carcinoma Xenograft, at a dosage 35 mg/kg on day 14; format: functional, organism-based; design: dose 35 mg/kg; outline: as §4
Mus musculus [20] = assay: Compound was evaluated for antitumor activity (T/C) in HT1376 carcinoma Xenograft, at a dosage 8.75 mg/kg on day 28; format: functional, organism-based; design: dose 8.75 mg/kg; outline: as §4
Mus musculus [21] = assay: Compound was evaluated for antitumor activity (T/C) in HT1376 carcinoma Xenograft, at a dosage 8.75 mg/kg on day 21; format: functional, organism-based; design: dose 8.75 mg/kg; outline: as §4
Mus musculus [22] = assay: Compound was evaluated for antitumor activity (RTV) in HT1376 carcinoma Xenograft, at a dosage 8.75 mg/kg on day 7; format: functional, organism-based; design: dose 8.75 mg/kg; outline: as §3
Mus musculus [23] = assay: Compound was evaluated for antitumor activity (T/C) in HT1376 carcinoma Xenograft, at a dosage 17.5 mg/kg on day 14; format: functional, organism-based; design: dose 17.5 mg/kg
Outline: (§5)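 Subcutaneous HT1376 xenografts in nude mice, 6 per treated group and 10 controls. Intraperitoneal dosing as suspensions in 0.5% carboxymethylcellulose/0.9% saline on days 0, 7, 14, 21; tumors measured weekly to day 28. T/C = RTV of treated group / RTV of untreated control group; significance by t-test at the 5% level.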

Mus musculus [24] = assay: Compound was evaluated for antitumor activity (RTV) in HT1376 carcinoma Xenograft, at a dosage 17.5 mg/kg on day 7; format: functional, organism-based; design: dose 17.5 mg/kg; outline: as §3
Mus musculus [25] = assay: Compound was evaluated for antitumor activity (RTV) in HT1376 carcinoma Xenograft, at a dosage 35 mg/kg on day 7; format: functional, organism-based; design: dose 35 mg/kg; outline: as §3
Mus musculus [26] = assay: Compound was evaluated for antitumor activity (RTV) in HT1376 carcinoma Xenograft, at a dosage 35 mg/kg on day 28; format: functional, organism-based; design: dose 35 mg/kg; outline: as §3
Mus musculus [27] = assay: Compound was evaluated for antitumor activity (T/C) in HT1376 carcinoma Xenograft, at a dosage 17.5 mg/kg on day 28; format: functional, organism-based; design: dose 17.5 mg/kg; outline: as §5
Mus musculus [28] = assay: Compound was evaluated for antitumor activity (T/C) in HT1376 carcinoma Xenograft, at a dosage 35 mg/kg on day 28; format: functional, organism-based; design: dose 35 mg/kg; outline: as §4
Mus musculus [29] = assay: Compound was evaluated for antitumor activity (T/C) in HT1376 carcinoma Xenograft, at a dosage 8.75 mg/kg on day 7; format: functional, organism-based; design: dose 8.75 mg/kg; outline: as §4
Mus musculus [30] = assay: Compound was evaluated for antitumor activity (T/C) in HT1376 carcinoma Xenograft, at a dosage 17.5 mg/kg on day 21; format: functional, organism-based; design: dose 17.5 mg/kg; outline: as §5
Mus musculus [31] = assay: Compound was evaluated for antitumor activity (RTV) in HT1376 carcinoma Xenograft, at a dosage 35 mg/kg on day 14; format: functional, organism-based; design: dose 35 mg/kg; outline: as §3
Mus musculus [32] = assay: Compound was evaluated for antitumor activity (T/C) in HT1376 carcinoma Xenograft, at a dosage 17.5 mg/kg on day 7; format: functional, organism-based; design: dose 17.5 mg/kg; outline: as §5
Mus musculus [33] = assay: Compound was evaluated for antitumor activity (RTV) in HT1376 carcinoma Xenograft, at a dosage 17.5 mg/kg on day 28; format: functional, organism-based; design: dose 17.5 mg/kg; outline: as §3
Mus musculus [34] = assay: Compound was evaluated for antitumor activity (RTV) in HT1376 carcinoma Xenograft, at a dosage 8.75 mg/kg on day 28; format: functional, organism-based; design: dose 8.75 mg/kg; outline: as §3
SK-OV-3 [35] = assay: Compound was tested for in vitro growth inhibition of Ovarian carcinoma cell line panelSK-OV-3; format: functional, cell-based, Homo sapiens; outline: as §1
SW-620 [36] = assay: Compound was tested for in vitro growth inhibition of primary panel tumor cell line SW620; format: functional, cell-based, Homo sapiens; outline: as §2
[37] = Range is evaluated.; format: functional

Dichloro[2-(dimethylamino)methyl]phenyl-C,N]gold-(III) [listing 1 of 2 here]
Range [1]: 4.6 and 13.3

Acetato[2-(dimethylamino)methyl]phenyl-C,N]gold-(III)
IC50 (HX62 cell line): 34 µM | IC50 (HT-29): 67 µM | IC50 (A2780 [2]): 35 µM | IC50 (SW 1116): 238 µM | IC50 (SK-OV-3 [3]): 13 µM | Solubility [4]: > 5.23 mM | IC50 (CH1 [5]): 12 µM | IC50 (CH1 [6]): 11 µM | IC50 (A2780 [7]): 3.5 µM | IC50 (SW-620 [8]): 281 µM | IC50 (HT-1376): 13 µM | Solubility [9]: > 5.28 mM | IC50 (ZR-75-1): 45 µM | IC50 (SK-OV-3 [10]): 107 µM

Malonato[2-(dimethylamino)methyl]phenyl-C,N]gold-(III) [listing 1 of 2 here]
RTV (Mus musculus [11]): 488 | T/C (Mus musculus [12]): 1 | T/C (Mus musculus [13]): 0.58 | RTV (Mus musculus [14]): 894 | Range [1]: 7.3 and 11.1 | T/C (Mus musculus [15]): 0.8 | RTV (Mus musculus [16]): 513 | RTV (Mus musculus [17]): 699 | RTV (Mus musculus [18]): 451 | T/C (Mus musculus [19]): 0.57 | T/C (Mus musculus [20]): 1.17 | T/C (Mus musculus [21]): 1.06 | RTV (Mus musculus [22]): 264 | T/C (Mus musculus [23]): 0.88 | RTV (Mus musculus [24]): 266 | RTV (Mus musculus [25]): 210 | RTV (Mus musculus [26]): 816 | T/C (Mus musculus [27]): 0.76 | T/C (Mus musculus [28]): 0.77 | T/C (Mus musculus [29]): 1 | T/C (Mus musculus [30]): 0.83 | RTV (Mus musculus [31]): 292 | T/C (Mus musculus [32]): 1.01 | RTV (Mus musculus [33]): 802 | RTV (Mus musculus [34]): 1230

Dichloro[2-(dimethylamino)methyl]phenyl-C,N]gold-(III) [listing 2 of 2 here]
IC50 (SK-OV-3 [35]): 109 µM | IC50 (HX62 cell line): 57 µM | IC50 (HT-29): 55 µM | IC50 (A2780 [2]): 47 µM | IC50 (SW 1116): 119 µM | IC50 (SK-OV-3 [3]): 45 µM | Solubility [4]: 0.25 mM | IC50 (CH1 [5]): 22 µM | IC50 (CH1 [6]): 13 µM | IC50 (A2780 [7]): 8.2 µM | IC50 (SW-620 [8]): 124 µM | IC50 (HT-1376): 30 µM | Solubility [9]: 0.92 mM | IC50 (ZR-75-1): 27 µM

Malonato[2-(dimethylamino)methyl]phenyl-C,N]gold-(III) [listing 2 of 2 here]
IC50 (HX62 cell line): 27 µM | IC50 (HT-29): 36 µM | IC50 (A2780 [2]): 16 µM | IC50 (SW 1116): 80 µM | IC50 (SK-OV-3 [3]): 11 µM | Solubility [4]: 3.58 mM | IC50 (CH1 [5]): 3.3 µM | IC50 (CH1 [6]): 2.7 µM | IC50 (A2780 [7]): 2.7 µM | IC50 (HT-1376): 11 µM | Solubility [9]: 3.57 mM | IC50 (SW-620 [36]): 67 µM | IC50 (ZR-75-1): 36 µM | IC50 (SK-OV-3 [10]): 30 µM

Oxalato[2-(dimethylamino)methyl]phenyl-C,N]gold-(III) Hemihydrate
Range [1]: 21.5 | Range [37]: 11.4

Reference: ChEMBL document CHEMBL1129059, “Antitumor properties of some 2-[(dimethylamino)methyl]phenylgold(III) complexes” (J Med Chem, 1996)
